Data from ChEMBL document CHEMBL4152203, “Antiproliferative hydrogen sulfide releasing evodiamine derivatives and their apoptosis inducing properties” (Eur J Med Chem, 2018).

Experiments:
SGC-7901 = test: Antiproliferative activity against human SGC7901 cells after 72 hrs by MTT assay; format: functional, cell-based; conditions: SGC-7901, 72 h
How it was run: (§1)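 Cells seeded and pre-incubated 24 h at 37 °C, 5% CO2, then exposed to compounds for 72 h. MTT (5 mg/mL stock) added for 4 h, formazan dissolved in DMSO for 10 min at room temperature, absorbance read at 570 nm. 0.1% DMSO as negative and 5-FU as positive reference. IC50 derived from inhibition ratios; mean ± SD of three independent experiments.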

Bel-7402 = test: Antiproliferative activity against human Bel7402 cells after 72 hrs by MTT assay; format: functional, cell-based; conditions: Bel-7402, 72 h; how it was run: as §1
MCF7 = test: Antiproliferative activity against human MCF7 cells after 72 hrs by MTT assay; format: functional, cell-based; conditions: MCF7, 72 h; how it was run: as §1
HL-60 = test: Antiproliferative activity against human HL60 cells after 72 hrs by MTT assay; format: functional, cell-based; conditions: HL-60, 72 h; how it was run: as §1
PBMC = test: Antiproliferative activity against human PBMC cells after 72 hrs by MTT assay; format: cell-based; how it was run: as §1
Caco-2 = test: Antiproliferative activity against human Caco2 cells after 72 hrs by MTT assay; format: functional, cell-based; conditions: Caco-2, 72 h; how it was run: as §1

SMILES	IC50 (SGC-7901)	IC50 (Bel-7402)	IC50 (MCF7)	IC50 (HL-60)	IC50 (PBMC)	IC50 (Caco-2)
CN1c2ccccc2C(=O)N2CCc3c(n(CCCC(=O)Oc4ccc(-c5cc(=S)ss5)cc4)c4ccccc34)C21 (stereo not drawn)	> 50 µM	> 50 µM	> 50 µM	14.1 µM	> 100 µM	4.08 µM
CN1c2ccccc2C(=O)N2CCc3c(n(CCCCC(=O)OCCCOc4ccc(-c5cc(=S)ss5)cc4)c4ccccc34)C21 (stereo not drawn)	> 50 µM	30.5 µM	> 50 µM	0.99 µM	> 100 µM	3.05 µM
CN1c2ccccc2C(=O)N2CCc3c(n(CCCC(=O)OCCCOc4ccc(-c5cc(=S)ss5)cc4)c4ccccc34)C21 (stereo not drawn)	> 50 µM	> 50 µM	> 50 µM	1.04 µM	> 100 µM	2.81 µM
CN1c2ccccc2C(=O)N2CCc3c(n(CCCOC(=O)CCCCC4CCSS4)c4ccccc34)C21 (stereo not drawn)	> 50 µM	> 50 µM	39.7 µM	2.09 µM	> 100 µM	2.84 µM
CN1c2ccccc2C(=O)N2CCc3c(n(CC(=O)OCCCOc4ccc(-c5cc(=S)ss5)cc4)c4ccccc34)C21 (stereo not drawn)	24.7 µM	34.2 µM	27.9 µM	2.74 µM	> 100 µM	5.1 µM
O=c1[nH]cc(F)c(=O)[nH]1 [FLUOROURACIL]	19.8 µM	19 µM	26.9 µM	3.46 µM	–	38.8 µM
CN1c2ccccc2C(=O)N2CCc3c(n(CC(=O)OCCOc4ccc(-c5cc(=S)ss5)cc4)c4ccccc34)C21 (stereo not drawn)	32.9 µM	26.8 µM	38.4 µM	1.92 µM	> 100 µM	6.35 µM
CN1c2ccccc2C(=O)N2CCc3c(n(CC(=O)OCCCCOc4ccc(-c5cc(=S)ss5)cc4)c4ccccc34)C21 (stereo not drawn)	> 50 µM	> 50 µM	> 50 µM	0.83 µM	> 100 µM	4.34 µM
CN1c2ccccc2C(=O)N2CCc3c(n(CC(=O)Oc4ccc(-c5cc(=S)ss5)cc4)c4ccccc34)C21 (stereo not drawn)	26.8 µM	25.8 µM	47.5 µM	> 50 µM	> 100 µM	22.9 µM
Oc1ccc(-c2cc(=S)ss2)cc1	> 50 µM	> 50 µM	> 50 µM	25.9 µM	> 100 µM	35.5 µM
CN1c2ccccc2C(=O)N2CCc3c(n(CCCC(=O)OCCOc4ccc(-c5cc(=S)ss5)cc4)c4ccccc34)C21 (stereo not drawn)	47.4 µM	45.2 µM	40.2 µM	1.03 µM	> 100 µM	4.18 µM
CN1c2ccccc2C(=O)N2CCc3c(n(CCCOCCCOC(=O)CCCCC4CCSS4)c4ccccc34)C21 (stereo not drawn)	31 µM	> 50 µM	22.4 µM	9.38 µM	> 100 µM	5.14 µM
CN1c2ccccc2C(=O)N2CCc3c([nH]c4ccccc34)C21 (stereo not drawn)	6.93 µM	1.19 µM	28.5 µM	1.36 µM	21 µM	2.73 µM
CN1c2ccccc2C(=O)N2CCc3c(n(CCOC(=O)CCCCC4CCSS4)c4ccccc34)C21 (stereo not drawn)	> 50 µM	20.5 µM	9.47 µM	0.97 µM	> 100 µM	3.18 µM
CN1c2ccccc2C(=O)N2CCc3c(n(CCCCC(=O)Oc4ccc(-c5cc(=S)ss5)cc4)c4ccccc34)C21 (stereo not drawn)	30.2 µM	> 50 µM	48.7 µM	> 50 µM	> 100 µM	38.1 µM
O=C(O)CCCCC1CCSS1 (stereo not drawn) [LIPOIC ACID, ALPHA]	> 50 µM	> 50 µM	> 50 µM	16.4 µM	> 100 µM	14.3 µM
CN1c2ccccc2C(=O)N2CCc3c(n(CCCCCCOC(=O)CCCCC4CCSS4)c4ccccc34)C21 (stereo not drawn)	35.7 µM	22.1 µM	28 µM	3.49 µM	> 100 µM	4.88 µM
CN1c2ccccc2C(=O)N2CCc3c(n(CCCC(=O)OCCCCOc4ccc(-c5cc(=S)ss5)cc4)c4ccccc34)C21 (stereo not drawn)	> 50 µM	45 µM	29.1 µM	0.7 µM	> 100 µM	3.87 µM
CN1c2ccccc2C(=O)N2CCc3c(n(CCCCC(=O)OCCOc4ccc(-c5cc(=S)ss5)cc4)c4ccccc34)C21 (stereo not drawn)	43.6 µM	41.4 µM	29.7 µM	2.09 µM	> 100 µM	4.22 µM
